Measurements taken from ChEMBL document CHEMBL4330168, “Monomeric and Dimeric Cytotoxic Guaianolide-Type Sesquiterpenoids from the Aerial Parts of Chrysanthemum indicum” (J Nat Prod, 2019).

What was measured:
SUNE1 = experiment: Cytotoxicity against human SUNE1 cells after 48 hrs by MTT assay; type: functional, cell-based; conditions: SUNE1, 48 h
Procedure, shortened: (§1)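 Growth inhibition in nasopharyngeal carcinoma lines (CNE1, CNE2, HONE-1, SUNE-1) and HT-29 colon cells. IC50 values are the mean ± SD of three experiments, with cisplatin as positive control.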

HT-29 = experiment: Cytotoxicity against human HT-29 cells after 48 hrs by MTT assay; type: functional, cell-based; conditions: HT-29, 48 h; procedure, shortened: as §1
CNE = experiment: Cytotoxicity against human CNE1 cells after 48 hrs by MTT assay; type: functional, cell-based; procedure, shortened: as §1
HONE1 cell line [1] = experiment: Cytotoxicity against human HONE1 cells after 48 hrs by MTT assay; type: functional, cell-based; conditions: HONE1, 48 h; procedure, shortened: as §1
CNE-2 = experiment: Cytotoxicity against human CNE2 cells after 48 hrs by MTT assay; type: functional, cell-based; conditions: CNE-2, 48 h; procedure, shortened: as §1
HONE1 cell line [2] = experiment: Induction of apoptosis in human HONE1 cells assessed as live cells at 10 uM after 48 hrs by Annexin V-FITC/propidium iodide staining based flow cytometry (reference value: 96.16%); type: functional
HONE1 cell line [3] = experiment: Cell cycle arrest in human HONE1 cells assessed as accumulation at G2/M phase at 20 uM after 48 hrs by propidium iodide staining based flow cytometry (reference value: 0.3%); type: functional
HONE1 cell line [4] = experiment: Cell cycle arrest in human HONE1 cells assessed as accumulation at G0/G1 phase at 20 uM after 48 hrs by propidium iodide staining based flow cytometry (reference value: 55%); type: functional
HONE1 cell line [5] = experiment: Induction of apoptosis in human HONE1 cells assessed as late apoptotic cells at 1 uM after 48 hrs by Annexin V-FITC/propidium iodide staining based flow cytometry (reference value: 0.37%); type: functional
HONE1 cell line [6] = experiment: Cell cycle arrest in human HONE1 cells assessed as accumulation at G0/G1 phase at 5 uM after 48 hrs by propidium iodide staining based flow cytometry (reference value: 55%); type: functional
HONE1 cell line [7] = experiment: Induction of apoptosis in human HONE1 cells assessed as necrotic cells at 20 uM after 48 hrs by Annexin V-FITC/propidium iodide staining based flow cytometry (reference value: 0.23%); type: functional
HONE1 cell line [8] = experiment: Induction of apoptosis in human HONE1 cells assessed as live cells at 1 uM after 48 hrs by Annexin V-FITC/propidium iodide staining based flow cytometry (reference value: 96.16%); type: functional
HONE1 cell line [9] = experiment: Cell cycle arrest in human HONE1 cells assessed as accumulation at S phase at 5 uM after 48 hrs by propidium iodide staining based flow cytometry (reference value: 44.7%); type: functional
HONE1 cell line [10] = experiment: Induction of apoptosis in human HONE1 cells assessed as late apoptotic cells at 5 uM after 48 hrs by Annexin V-FITC/propidium iodide staining based flow cytometry (reference value: 0.37%); type: functional
HONE1 cell line [11] = experiment: Induction of apoptosis in human HONE1 cells assessed as live cells at 20 uM after 48 hrs by Annexin V-FITC/propidium iodide staining based flow cytometry (reference value: 96.16%); type: functional
HONE1 cell line [12] = experiment: Cell cycle arrest in human HONE1 cells assessed as accumulation at S phase at 20 uM after 48 hrs by propidium iodide staining based flow cytometry (reference value: 44.7%); type: functional
HONE1 cell line [13] = experiment: Cell cycle arrest in human HONE1 cells assessed as accumulation at G0/G1 phase at 10 uM after 48 hrs by propidium iodide staining based flow cytometry (reference value: 55%); type: functional
HONE1 cell line [14] = experiment: Induction of apoptosis in human HONE1 cells assessed as late apoptotic cells at 10 uM after 48 hrs by Annexin V-FITC/propidium iodide staining based flow cytometry (reference value: 0.37%); type: functional
HONE1 cell line [15] = experiment: Cell cycle arrest in human HONE1 cells assessed as accumulation at S phase at 10 uM after 48 hrs by propidium iodide staining based flow cytometry (reference value: 44.7%); type: functional
HONE1 cell line [16] = experiment: Induction of apoptosis in human HONE1 cells assessed as live cells at 5 uM after 48 hrs by Annexin V-FITC/propidium iodide staining based flow cytometry (reference value: 96.16%); type: functional
HONE1 cell line [17] = experiment: Cell cycle arrest in human HONE1 cells assessed as accumulation at G0/G1 phase at 3 uM after 48 hrs by propidium iodide staining based flow cytometry (reference value: 55%); type: functional
HONE1 cell line [18] = experiment: Induction of apoptosis in human HONE1 cells assessed as live cells at 3 uM after 48 hrs by Annexin V-FITC/propidium iodide staining based flow cytometry (reference value: 96.16%); type: functional
HONE1 cell line [19] = experiment: Cell cycle arrest in human HONE1 cells assessed as accumulation at G2/M phase at 3 uM after 48 hrs by propidium iodide staining based flow cytometry (reference value: 0.3%); type: functional
HONE1 cell line [20] = experiment: Induction of apoptosis in human HONE1 cells assessed as necrotic cells at 10 uM after 48 hrs by Annexin V-FITC/propidium iodide staining based flow cytometry (reference value: 0.23%); type: functional
HONE1 cell line [21] = experiment: Induction of apoptosis in human HONE1 cells assessed as early apoptotic cells at 5 uM after 48 hrs by Annexin V-FITC/propidium iodide staining based flow cytometry (reference value: 3.24%); type: functional
HONE1 cell line [22] = experiment: Induction of apoptosis in human HONE1 cells assessed as early apoptotic cells at 10 uM after 48 hrs by Annexin V-FITC/propidium iodide staining based flow cytometry (reference value: 3.24%); type: functional
HONE1 cell line [23] = experiment: Induction of apoptosis in human HONE1 cells assessed as necrotic cells at 1 uM after 48 hrs by Annexin V-FITC/propidium iodide staining based flow cytometry (reference value: 0.23%); type: functional
HONE1 cell line [24] = experiment: Induction of apoptosis in human HONE1 cells assessed as necrotic cells at 3 uM after 48 hrs by Annexin V-FITC/propidium iodide staining based flow cytometry (reference value: 0.23%); type: functional
HONE1 cell line [25] = experiment: Induction of apoptosis in human HONE1 cells assessed as early apoptotic cells at 1 uM after 48 hrs by Annexin V-FITC/propidium iodide staining based flow cytometry (reference value: 3.24%); type: functional
HONE1 cell line [26] = experiment: Cell cycle arrest in human HONE1 cells assessed as accumulation at S phase at 3 uM after 48 hrs by propidium iodide staining based flow cytometry (reference value: 44.7%); type: functional
HONE1 cell line [27] = experiment: Induction of apoptosis in human HONE1 cells assessed as late apoptotic cells at 20 uM after 48 hrs by Annexin V-FITC/propidium iodide staining based flow cytometry (reference value: 0.37%); type: functional
HONE1 cell line [28] = experiment: Induction of apoptosis in human HONE1 cells assessed as early apoptotic cells at 3 uM after 48 hrs by Annexin V-FITC/propidium iodide staining based flow cytometry (reference value: 3.24%); type: functional
HONE1 cell line [29] = experiment: Induction of apoptosis in human HONE1 cells assessed as early apoptotic cells at 20 uM after 48 hrs by Annexin V-FITC/propidium iodide staining based flow cytometry (reference value: 3.24%); type: functional
HONE1 cell line [30] = experiment: Induction of apoptosis in human HONE1 cells assessed as necrotic cells at 5 uM after 48 hrs by Annexin V-FITC/propidium iodide staining based flow cytometry (reference value: 0.23%); type: functional
HONE1 cell line [31] = experiment: Induction of apoptosis in human HONE1 cells assessed as late apoptotic cells at 3 uM after 48 hrs by Annexin V-FITC/propidium iodide staining based flow cytometry (reference value: 0.37%); type: functional
HONE1 cell line [32] = experiment: Cell cycle arrest in human HONE1 cells assessed as accumulation at G2/M phase at 10 uM after 48 hrs by propidium iodide staining based flow cytometry (reference value: 0.3%); type: functional
HONE1 cell line [33] = experiment: Cell cycle arrest in human HONE1 cells assessed as accumulation at G2/M phase at 5 uM after 48 hrs by propidium iodide staining based flow cytometry (reference value: 0.3%); type: functional

C/C=C(\C)C(=O)O[C@H]1C[C@@](C)(O)[C@]23C=C[C@](C)([C@@H]2[C@H]2OC(=O)[C@@H](C)[C@@H]21)[C@]1(C3)C(=O)O[C@@H]2[C@H]3C(C)=CC[C@H]3[C@](C)(O)C[C@H](O)[C@H]21
IC50 (SUNE1): > 10 µM | IC50 (HT-29): > 10 µM | IC50 (CNE): > 10 µM | IC50 (HONE1 cell line [1]): 9.2 µM | IC50 (CNE-2): 9.9 µM

C/C=C(\C)C(=O)O[C@H]1C[C@@](C)(O)[C@@H]2CC(=O)C(C)=C2[C@H]2OC(=O)[C@@H](C)[C@H]12
IC50 (SUNE1): > 10 µM | IC50 (HT-29): > 10 µM | IC50 (CNE): > 10 µM | IC50 (HONE1 cell line [1]): > 10 µM | IC50 (CNE-2): > 10 µM

C=C1C(=O)O[C@H]2[C@H]1[C@@H](OC(=O)/C(C)=C/C)C[C@@](C)(O)[C@]13C=C[C@](C)([C@H]21)[C@]1(C3)C(=O)O[C@@H]2[C@H]3C(C)=CC[C@H]3[C@](C)(O)C[C@H](O)[C@H]21
IC50 (SUNE1): > 10 µM | IC50 (HT-29): > 10 µM | IC50 (CNE): > 10 µM | IC50 (HONE1 cell line [1]): 7.5 µM | IC50 (CNE-2): > 10 µM

C=C1C(=O)O[C@H]2[C@H]1[C@@H](OC(=O)/C(C)=C/C)C[C@@](C)(O)[C@]13C=C[C@](C)([C@H]21)[C@]1(C3)C(=O)O[C@@H]2[C@H]3C(C)=CC[C@H]3[C@](C)(O)C[C@H](OC(=O)/C(C)=C/C)[C@H]21
Activity (HONE1 cell line [2]): 65.22% | IC50 (SUNE1): 4.3 µM | Activity (HONE1 cell line [3]): 38.22% | Activity (HONE1 cell line [4]): 14.01% | Activity (HONE1 cell line [5]): 1.14% | Activity (HONE1 cell line [6]): 50.22% | Activity (HONE1 cell line [7]): 6.08% | Activity (HONE1 cell line [8]): 96.45% | Activity (HONE1 cell line [9]): 42.25% | Activity (HONE1 cell line [10]): 2.61% | Activity (HONE1 cell line [11]): 56.74% | Activity (HONE1 cell line [12]): 47.77% | Activity (HONE1 cell line [13]): 40.89% | Activity (HONE1 cell line [14]): 23.45% | Activity (HONE1 cell line [15]): 42.59% | Activity (HONE1 cell line [16]): 81.86% | Activity (HONE1 cell line [17]): 44.75% | Activity (HONE1 cell line [18]): 96.38% | IC50 (HT-29): 9.6 µM | Activity (HONE1 cell line [19]): 5.93% | Activity (HONE1 cell line [20]): 0.79% | Activity (HONE1 cell line [21]): 15% | Activity (HONE1 cell line [22]): 10.54% | Activity (HONE1 cell line [23]): 0.21% | Activity (HONE1 cell line [24]): 0.16% | Activity (HONE1 cell line [25]): 2.2% | Activity (HONE1 cell line [26]): 49.32% | Activity (HONE1 cell line [27]): 27.85% | Activity (HONE1 cell line [28]): 3.01% | Activity (HONE1 cell line [29]): 9.33% | Activity (HONE1 cell line [30]): 0.53% | Activity (HONE1 cell line [31]): 0.45% | IC50 (CNE): 4.6 µM | IC50 (HONE1 cell line [1]): 3.5 µM | Activity (HONE1 cell line [32]): 16.52% | Activity (HONE1 cell line [33]): 7.52% | IC50 (CNE-2): 6 µM

C=C1C(=O)O[C@H]2[C@H]1[C@@H](O)C[C@@](C)(O)[C@]13C=C[C@](C)([C@H]21)[C@]1(C3)C(=O)O[C@@H]2[C@H]3C(C)=CC[C@H]3[C@](C)(O)C[C@H](OC(=O)/C(C)=C\C)[C@H]21
IC50 (SUNE1): > 10 µM | IC50 (HT-29): > 10 µM | IC50 (CNE): > 10 µM | IC50 (HONE1 cell line [1]): > 10 µM | IC50 (CNE-2): > 10 µM

CC1=CC[C@@H]2[C@H]1[C@H]1OC(=O)[C@H](C)[C@@H]1[C@@H](O)C[C@@]2(C)O
IC50 (SUNE1): > 10 µM | IC50 (HT-29): > 10 µM | IC50 (CNE): > 10 µM | IC50 (HONE1 cell line [1]): > 10 µM | IC50 (CNE-2): > 10 µM

C=C1C(=O)O[C@@H]2[C@H]3C(C)=CC[C@H]3[C@](C)(O)C[C@H](OC(=O)/C(C)=C/C)[C@@H]12
IC50 (SUNE1): 3 µM | IC50 (HT-29): > 10 µM | IC50 (CNE): 7.9 µM | IC50 (HONE1 cell line [1]): 6.5 µM | IC50 (CNE-2): > 10 µM

C/C=C(/C)C(=O)O[C@H]1C[C@@](C)(O)[C@@H]2CC(=O)C(C)=C2[C@H]2OC(=O)[C@@H](C)[C@H]12
IC50 (SUNE1): > 10 µM | IC50 (HT-29): > 10 µM | IC50 (CNE): > 10 µM | IC50 (HONE1 cell line [1]): > 10 µM | IC50 (CNE-2): > 10 µM
